Test results: ChEMBL document CHEMBL2331471, “Vegfrecine, an inhibitor of VEGF receptor tyrosine kinases isolated from the culture broth of Streptomyces sp” (J Nat Prod, 2013)
The source made the active and inactive calls. No cut-off for these calls is given here.

How the values were obtained:
[1] = target: Vascular endothelial growth factor receptor 3 (Homo sapiens, UniProt P35916); assay: Inhibition of Flt4 (unknown origin) after 20 mins by scintillation counting
Summary of the method: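 Radiometric filter-plate kinase assay for Flt-1, Flt-4 and PDGFR-α. Buffer: 20 mM Tris-HCl pH 7.4, 3 mM MnCl2, 3 mM MgCl2, 50 μg/mL poly GluTyr, 100 mM NaCl, Na3VO4, DTT, 0.5% BSA. Kinase (55 ng) plus compound in 2% DMSO buffer; reaction started with 4 μM ATP/32P-ATP solution. Ran 20 min at room temperature, stopped with 30% TCA, washed with 15% TCA, scintillation counted.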

[2] = target: T1, Vascular endothelial growth factor receptor 1 (Homo sapiens, UniProt P17948); assay: Inhibition of GST-Flt1 kinase domain (unknown origin) expressed in baculovirus infected Sf9 cells after 20 mins by scintillation counting
T1 sequence (P17948 whole entry, the tested form may be a part): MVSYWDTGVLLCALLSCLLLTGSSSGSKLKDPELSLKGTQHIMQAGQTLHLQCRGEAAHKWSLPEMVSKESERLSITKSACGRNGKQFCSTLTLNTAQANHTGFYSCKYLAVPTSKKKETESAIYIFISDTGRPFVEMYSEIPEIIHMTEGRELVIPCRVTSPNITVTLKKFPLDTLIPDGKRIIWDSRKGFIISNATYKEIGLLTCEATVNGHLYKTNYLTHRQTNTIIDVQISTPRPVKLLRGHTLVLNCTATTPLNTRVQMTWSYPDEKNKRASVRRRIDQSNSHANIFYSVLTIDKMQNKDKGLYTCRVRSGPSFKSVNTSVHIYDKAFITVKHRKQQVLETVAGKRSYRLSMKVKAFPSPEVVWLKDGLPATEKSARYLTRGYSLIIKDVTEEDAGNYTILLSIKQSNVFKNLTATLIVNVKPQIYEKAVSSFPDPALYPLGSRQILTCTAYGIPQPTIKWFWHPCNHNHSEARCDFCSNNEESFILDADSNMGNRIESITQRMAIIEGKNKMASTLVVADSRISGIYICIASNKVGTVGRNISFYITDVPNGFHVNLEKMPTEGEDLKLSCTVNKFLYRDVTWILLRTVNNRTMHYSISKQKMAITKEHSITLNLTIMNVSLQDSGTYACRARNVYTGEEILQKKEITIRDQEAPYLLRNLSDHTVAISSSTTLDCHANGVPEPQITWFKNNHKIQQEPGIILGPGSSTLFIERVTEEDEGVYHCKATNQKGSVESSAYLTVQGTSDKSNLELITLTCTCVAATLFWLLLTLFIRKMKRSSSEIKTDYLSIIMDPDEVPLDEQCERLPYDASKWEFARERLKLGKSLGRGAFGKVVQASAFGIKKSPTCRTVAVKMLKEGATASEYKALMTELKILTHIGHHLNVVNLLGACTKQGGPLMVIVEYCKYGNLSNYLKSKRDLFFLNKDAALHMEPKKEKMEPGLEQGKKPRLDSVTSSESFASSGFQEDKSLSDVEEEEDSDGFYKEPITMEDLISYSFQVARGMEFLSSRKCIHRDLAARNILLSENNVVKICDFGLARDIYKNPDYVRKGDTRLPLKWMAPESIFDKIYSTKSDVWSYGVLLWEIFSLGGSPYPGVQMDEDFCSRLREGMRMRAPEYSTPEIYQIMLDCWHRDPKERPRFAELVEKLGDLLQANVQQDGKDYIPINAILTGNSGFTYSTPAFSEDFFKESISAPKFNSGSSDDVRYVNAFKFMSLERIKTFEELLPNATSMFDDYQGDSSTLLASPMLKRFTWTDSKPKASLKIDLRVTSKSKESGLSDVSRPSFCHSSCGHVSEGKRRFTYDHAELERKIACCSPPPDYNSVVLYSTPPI

[3] = target: Platelet-derived growth factor receptor alpha (Homo sapiens, UniProt P16234); assay: Inhibition of PDGFR-alpha (unknown origin) after 20 mins by scintillation counting
NIH3T3 [4] = assay: Cytotoxicity against mouse NIH/3T3 cells overexpressing Flt-1 (unknown origin) after 48 hrs; format: cell-based; settings: nih3t3, 48 h
Summary of the method: (§1)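 MTT viability assay: NIH3T3-Flt-1 or NIH3T3-KDR cells, grown in DMEM with 10% FCS, glutamine and 200 μg/mL G418, were seeded at 3 × 10^3 cells/well with or without test samples and incubated 2 days. MTT was then added for 2 h, formazan dissolved overnight in 10% SDS, and absorbance read at 570 nm.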

[5] = target: Vascular endothelial growth factor receptor 2 (Homo sapiens, UniProt P35968)
[6] = target: Platelet-derived growth factor receptor beta (Homo sapiens, UniProt P09619); assay: Inhibition of PDGFR-beta (unknown origin) after 20 mins by scintillation counting
Sequence of Platelet-derived growth factor receptor beta (P09619 whole entry): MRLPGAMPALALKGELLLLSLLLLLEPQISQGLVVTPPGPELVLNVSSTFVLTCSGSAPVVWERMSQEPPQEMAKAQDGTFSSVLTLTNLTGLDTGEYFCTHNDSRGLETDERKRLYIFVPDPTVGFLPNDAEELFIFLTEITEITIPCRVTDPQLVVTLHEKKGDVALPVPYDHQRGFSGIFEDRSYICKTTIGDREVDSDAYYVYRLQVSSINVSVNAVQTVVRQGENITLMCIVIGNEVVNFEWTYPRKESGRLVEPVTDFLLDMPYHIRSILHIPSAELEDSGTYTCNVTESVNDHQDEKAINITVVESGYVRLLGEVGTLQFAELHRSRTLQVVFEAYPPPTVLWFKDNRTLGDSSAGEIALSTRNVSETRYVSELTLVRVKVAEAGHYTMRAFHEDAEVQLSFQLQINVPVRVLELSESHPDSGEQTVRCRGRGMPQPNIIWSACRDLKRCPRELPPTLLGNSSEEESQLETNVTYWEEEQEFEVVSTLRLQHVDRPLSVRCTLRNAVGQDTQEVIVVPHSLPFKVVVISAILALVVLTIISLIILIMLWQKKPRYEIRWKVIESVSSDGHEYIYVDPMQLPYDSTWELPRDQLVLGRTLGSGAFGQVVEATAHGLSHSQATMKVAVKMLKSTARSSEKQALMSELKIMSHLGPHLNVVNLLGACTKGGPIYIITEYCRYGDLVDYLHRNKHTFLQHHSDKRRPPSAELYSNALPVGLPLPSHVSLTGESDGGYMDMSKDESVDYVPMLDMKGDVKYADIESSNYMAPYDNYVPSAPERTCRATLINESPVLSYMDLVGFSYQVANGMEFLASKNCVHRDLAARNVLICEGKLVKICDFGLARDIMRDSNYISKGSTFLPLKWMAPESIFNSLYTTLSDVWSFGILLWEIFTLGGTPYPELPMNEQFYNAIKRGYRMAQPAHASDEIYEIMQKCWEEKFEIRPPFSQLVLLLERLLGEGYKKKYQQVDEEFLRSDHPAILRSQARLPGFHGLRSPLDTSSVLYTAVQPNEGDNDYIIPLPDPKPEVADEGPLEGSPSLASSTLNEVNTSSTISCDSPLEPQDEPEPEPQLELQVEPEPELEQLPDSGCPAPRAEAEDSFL

[7] = target: Epidermal growth factor receptor (Homo sapiens, UniProt P00533); assay: Inhibition of EGFR (unknown origin) after 20 mins by scintillation counting
Sequence of Epidermal growth factor receptor (P00533 whole entry): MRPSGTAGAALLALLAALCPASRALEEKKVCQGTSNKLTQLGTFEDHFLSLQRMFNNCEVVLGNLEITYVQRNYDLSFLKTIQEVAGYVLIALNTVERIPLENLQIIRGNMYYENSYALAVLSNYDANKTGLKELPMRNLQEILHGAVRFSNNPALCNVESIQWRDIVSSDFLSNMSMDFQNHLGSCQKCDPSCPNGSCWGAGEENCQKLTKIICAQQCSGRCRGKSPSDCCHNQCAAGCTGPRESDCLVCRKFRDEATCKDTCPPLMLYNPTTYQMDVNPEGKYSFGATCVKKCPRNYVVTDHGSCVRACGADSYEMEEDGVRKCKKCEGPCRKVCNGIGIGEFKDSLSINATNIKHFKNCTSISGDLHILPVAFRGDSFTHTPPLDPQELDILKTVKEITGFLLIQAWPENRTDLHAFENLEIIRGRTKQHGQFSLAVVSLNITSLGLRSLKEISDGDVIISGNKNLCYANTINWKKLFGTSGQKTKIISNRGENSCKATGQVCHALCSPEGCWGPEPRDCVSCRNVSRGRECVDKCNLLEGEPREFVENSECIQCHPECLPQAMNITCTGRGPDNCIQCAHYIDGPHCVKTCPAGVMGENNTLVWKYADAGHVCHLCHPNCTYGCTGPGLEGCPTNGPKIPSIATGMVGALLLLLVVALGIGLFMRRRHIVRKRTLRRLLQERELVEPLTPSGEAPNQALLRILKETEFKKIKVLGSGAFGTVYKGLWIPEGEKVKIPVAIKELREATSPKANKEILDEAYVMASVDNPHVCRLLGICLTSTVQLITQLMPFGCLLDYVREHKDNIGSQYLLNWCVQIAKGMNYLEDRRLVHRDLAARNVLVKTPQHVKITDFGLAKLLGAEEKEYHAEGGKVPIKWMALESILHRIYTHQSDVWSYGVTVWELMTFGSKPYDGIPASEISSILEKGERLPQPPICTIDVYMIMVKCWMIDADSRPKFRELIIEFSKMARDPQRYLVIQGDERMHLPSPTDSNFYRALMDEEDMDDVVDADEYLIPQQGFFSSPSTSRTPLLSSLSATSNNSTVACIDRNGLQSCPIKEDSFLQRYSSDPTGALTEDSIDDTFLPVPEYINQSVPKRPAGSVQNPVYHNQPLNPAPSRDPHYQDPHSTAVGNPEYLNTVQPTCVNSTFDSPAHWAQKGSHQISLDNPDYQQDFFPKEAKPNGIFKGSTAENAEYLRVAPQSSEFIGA

[8] = target: T1, Vascular endothelial growth factor receptor 1; assay: Inhibition of ligand-induced phosphorylation of Flt-1 (unknown origin) overexpressed in NIH-3T3 cells at 10 uM after 2 hrs by immunoblotting; format: cell-based; settings: NIH3T3
Summary of the method: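 Subconfluent NIH3T3-Flt-1 cells were serum-starved 16 h, exposed to samples for 2 h, then stimulated 5 min with 50 ng/mL recombinant human VEGF-A. Cells were lysed in HEPES/Triton buffer containing Na3VO4, PMSF and aprotinin. Lysates were immunoblotted with anti-phosphotyrosine, anti-Flt-1 and anti-actin antibodies.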

NIH3T3 [9] = assay: Cytotoxicity against mouse NIH/3T3 cells overexpressing Flt-1 (unknown origin) at 10 uM after 2 hrs; format: cell-based; settings: nih3t3, 2 h
[10] = target: Fibroblast growth factor receptor (Homo sapiens, UniProt P22607+P11362+P22455+P21802); assay: Inhibition of FGFR (unknown origin) after 20 mins by scintillation counting; format: protein assay
NIH3T3 [11] = assay: Cytotoxicity against mouse NIH/3T3 cells overexpressing KDR (unknown origin) after 48 hrs; format: cell-based; settings: nih3t3, 48 h; summary of the method: as §1

Sequence of Vascular endothelial growth factor receptor 3 (P35916 whole entry): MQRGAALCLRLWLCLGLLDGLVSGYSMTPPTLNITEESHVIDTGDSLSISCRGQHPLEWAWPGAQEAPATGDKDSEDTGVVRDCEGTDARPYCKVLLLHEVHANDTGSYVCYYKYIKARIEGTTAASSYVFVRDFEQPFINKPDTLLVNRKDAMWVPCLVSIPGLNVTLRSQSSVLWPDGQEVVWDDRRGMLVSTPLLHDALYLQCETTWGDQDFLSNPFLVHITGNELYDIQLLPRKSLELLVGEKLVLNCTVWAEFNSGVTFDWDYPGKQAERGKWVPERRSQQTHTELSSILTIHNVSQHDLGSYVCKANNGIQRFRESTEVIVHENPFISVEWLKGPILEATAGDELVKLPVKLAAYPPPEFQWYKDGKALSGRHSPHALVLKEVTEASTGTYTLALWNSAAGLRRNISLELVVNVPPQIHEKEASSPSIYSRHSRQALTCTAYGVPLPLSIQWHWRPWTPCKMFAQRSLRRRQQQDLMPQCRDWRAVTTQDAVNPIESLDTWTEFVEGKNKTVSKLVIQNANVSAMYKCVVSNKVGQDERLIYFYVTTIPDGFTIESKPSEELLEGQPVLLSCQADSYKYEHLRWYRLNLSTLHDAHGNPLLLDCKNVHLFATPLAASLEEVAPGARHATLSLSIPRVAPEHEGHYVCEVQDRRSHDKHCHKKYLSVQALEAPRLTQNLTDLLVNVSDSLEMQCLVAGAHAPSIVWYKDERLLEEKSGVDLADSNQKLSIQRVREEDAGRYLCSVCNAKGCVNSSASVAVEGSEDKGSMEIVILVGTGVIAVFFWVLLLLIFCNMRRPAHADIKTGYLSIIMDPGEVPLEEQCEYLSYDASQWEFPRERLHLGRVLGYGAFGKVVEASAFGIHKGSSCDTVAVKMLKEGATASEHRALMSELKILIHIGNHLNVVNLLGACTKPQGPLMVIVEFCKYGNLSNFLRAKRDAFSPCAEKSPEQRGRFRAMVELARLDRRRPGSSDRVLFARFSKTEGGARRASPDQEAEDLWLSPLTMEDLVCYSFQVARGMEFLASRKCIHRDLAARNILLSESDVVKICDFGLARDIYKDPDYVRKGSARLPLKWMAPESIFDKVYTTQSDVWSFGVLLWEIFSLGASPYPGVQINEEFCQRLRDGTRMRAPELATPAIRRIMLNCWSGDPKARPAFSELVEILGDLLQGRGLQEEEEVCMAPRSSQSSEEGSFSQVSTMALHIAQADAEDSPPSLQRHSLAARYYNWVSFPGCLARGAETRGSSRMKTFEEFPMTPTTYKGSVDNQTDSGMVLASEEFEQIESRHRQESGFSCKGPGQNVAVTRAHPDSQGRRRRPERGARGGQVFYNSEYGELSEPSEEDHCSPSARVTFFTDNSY

| SMILES | IC50 [1] | IC50 [2] | IC50 [3] | Activity (NIH3T3 [4]) | IC50 [5] | IC50 [6] | IC50 [7] | Activity [8] | Activity (NIH3T3 [9]) | IC50 [10] | Activity (NIH3T3 [11]) |
| --- | --- | --- | --- | --- | --- | --- | --- | --- | --- | --- | --- |
| Cc1cc(C)c(/C=C2\C(=O)Nc3ccccc32)[nH]1 [SEMAXANIB] | 500 nM | – | – | – | – | – | – | – | – | – | – |
| NC(=O)C1=C(N)C(=O)C=C(Nc2ccccc2O)C1=O [VEGFRECINE] | 1.8 nM | 18 nM | 3200 nM | 3 µM | 11 nM | 480 nM | 2600 nM | Active | Non-toxic | 730 nM | 12 µM |
